Consider nine compounds from ChEMBL document CHEMBL1124962, “Synthesis and structure-affinity of a series of 7 alpha-undecylestradiol derivatives: a potential vector for therapy and imaging of estrogen-receptor-positive cancers” (J Med Chem, 1990).

The first assay has as its target T1, Estrogen receptor (Bos taurus) (UniProt Q9XSB5+P49884). Put plainly: Ratio of displacement of 17-beta-[3H]-estradiol from calf uterine estrogen receptor compared to 17-beta-estradiol after 12 hr incubation. The assay is classed as protein assay. The method in brief:
(§1)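 Calf uterine cytosol (105000g, 60 min, 4 °C spin of homogenate in 5 mM sodium phosphate pH 7.5, 10 mM monothioglycerol, 10% glycerol; 0.68 mg protein in final mix) incubated at 4 °C without DMF with 10⁻⁹ M 17β-[³H]estradiol and nine competitor concentrations (3 × 10⁻¹²–10⁻⁶ M), triplicates. Dextran-coated charcoal separation, supernatant counted. RBA = IC50 ratio of estradiol to competitor ×100, mean of ≥3 experiments.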
As for `C=CCCCCCCCCC[C@@H]1Cc2cc(O)ccc2[C@H]2CC[C@]3(C)[C@@H](O)CC[C@H]3[C@H]12`, the relative binding affinity (RBA) is 0.09.

Consider `C[C@]12CC[C@@H]3c4ccc(O)cc4C[C@@H](CCCCCCCCCCCCl)[C@H]3[C@@H]1CC[C@@H]2O`, for which the relative binding affinity (RBA) was found to be 0.7.

For `C[C@]12CC[C@@H]3c4ccc(O)cc4C[C@@H](CCCCCCCCCCCOc4ccc(I)cc4)[C@H]3[C@@H]1CC[C@@H]2O`, the relative binding affinity (RBA) was found to be 0.1.

Turning to `C[C@]12CC[C@@H]3c4ccc(O)cc4C[C@@H](CCCCCCCCCCCBr)[C@H]3[C@@H]1CC[C@@H]2O`, the relative binding affinity (RBA) was 0.05.

In the case of `C[C@]12CC[C@@H]3c4ccc(O)cc4C[C@@H](CCCCCCCCCCCO)[C@H]3[C@@H]1CC[C@@H]2O`, the relative binding affinity (RBA) was 2.9.

Take `C[C@]12CC[C@@H]3c4ccc(O)cc4C[C@@H](CCCCCCCCCCCOc4ccccc4)[C@H]3[C@@H]1CC[C@@H]2O`: the relative binding affinity (RBA) was determined as 0.1.

In the case of `C[C@]12CC[C@@H]3c4ccc(O)cc4C[C@@H](CCCCCCCCCCCF)[C@H]3[C@@H]1CC[C@@H]2O`, the relative binding affinity (RBA) is 1.3.

With `C[C@]12CC[C@@H]3c4ccc(O)cc4C[C@@H](CCCCCCCCCCCI)[C@H]3[C@@H]1CC[C@@H]2O`, the relative binding affinity (RBA) amounted to 0.04.

As for `C[C@]12CC[C@@H]3c4ccc(O)cc4CC[C@H]3[C@@H]1C[C@@H](I)[C@@H]2O`, the relative binding affinity (RBA) was found to be 22.1.

In another assay the target is T1, Estrogen receptor (Bos taurus). As to the kind of experiment: Ratio of displacement of 17-beta-[3H]-estradiol from calf uterine estrogen receptor compared to 17-beta-estradiol after 20 hr incubation. Type of assay: protein assay. The method, boiled down: as §1
As to `C=CCCCCCCCCC[C@@H]1Cc2cc(O)ccc2[C@H]2CC[C@]3(C)[C@@H](O)CC[C@H]3[C@H]12`, the relative binding affinity (RBA) is 0.09.

As to `C[C@]12CC[C@@H]3c4ccc(O)cc4C[C@@H](CCCCCCCCCCCCl)[C@H]3[C@@H]1CC[C@@H]2O`, the relative binding affinity (RBA) is 0.7.

Take `C[C@]12CC[C@@H]3c4ccc(O)cc4C[C@@H](CCCCCCCCCCCOc4ccc(I)cc4)[C@H]3[C@@H]1CC[C@@H]2O`: the relative binding affinity (RBA) is 0.09.

Turning to `C[C@]12CC[C@@H]3c4ccc(O)cc4C[C@@H](CCCCCCCCCCCBr)[C@H]3[C@@H]1CC[C@@H]2O`, the relative binding affinity (RBA) turned out to be 0.2.

With `C[C@]12CC[C@@H]3c4ccc(O)cc4C[C@@H](CCCCCCCCCCCO)[C@H]3[C@@H]1CC[C@@H]2O`, the relative binding affinity (RBA) came to 2.

On to `C[C@]12CC[C@@H]3c4ccc(O)cc4C[C@@H](CCCCCCCCCCCOc4ccccc4)[C@H]3[C@@H]1CC[C@@H]2O`, for which the relative binding affinity (RBA) worked out at 0.1.

With `C[C@]12CC[C@@H]3c4ccc(O)cc4C[C@@H](CCCCCCCCCCCF)[C@H]3[C@@H]1CC[C@@H]2O`, the relative binding affinity (RBA) was determined as 1.5.

For `C[C@]12CC[C@@H]3c4ccc(O)cc4C[C@@H](CCCCCCCCCCCI)[C@H]3[C@@H]1CC[C@@H]2O`, the relative binding affinity (RBA) stood at 0.1.

Take `C[C@]12CC[C@@H]3c4ccc(O)cc4CC[C@H]3[C@@H]1C[C@@H](I)[C@@H]2O`: the relative binding affinity (RBA) amounted to 27.1.
